Assay results reported in ChEMBL document CHEMBL4387724, “2-Pyridineformamide N(4)-ring incorporated thiosemicarbazones inhibit MCF-7 cells by inhibiting JNK pathway” (Bioorg Med Chem Lett, 2019).
Calls of active or inactive are those of the source. No cut-off for these calls is given here.

Columns and labels:
[1] = test system: HeLa; assay: Cytotoxicity against human HeLa cells assessed as reduction in cell growth incubated for 72 hrs by MTT assay; type: functional, cell-based
How it was run: (§1)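 Cells grown in DMEM with 10% FBS and penicillin-streptomycin at 37 °C, 5% CO2, seeded at 3000 cells/well and attached overnight. Screening series given at 1, 3, 10, 100 μM; follow-up agent at 100 nM–3 μM; both 72 h, with 0.1% DMSO vehicle. MTT (5 mg/mL stock) added for 3 h at 37 °C, formazan dissolved in DMSO, absorbance read at 570 nm. Viability expressed as % of DMSO-treated wells from replicates.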

[2] = test system: MCF7; assay: Cytotoxicity against human MCF7 cells assessed as reduction in cell growth at 30 uM incubated for 72 hrs by MTT assay relative to control; type: functional; conditions: MCF7, 72 h, read-out: GI
[3] = test system: MCF7; assay: Induction of apoptosis in human MCF7 cells assessed as increase in Bax protein expression at 100 nM to 3 uM incubated for 48 hrs by immunoblot method; type: functional, cell-based
How it was run: (§2)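 MCF7 cells seeded at 1.25×10^5 per well in six-well plates and treated at 100 nM–3 μM for 48 h per legend (72 h per methods note). Lysed in 2X SDS buffer and sonicated; protein quantified by BCA. 20–25 µg run on 12% SDS gels and transferred to PVDF. Blocked in 5% BSA/TBST, primary antibodies overnight, secondary 1 h, ECL detection, β-actin as loading control.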

[4] = test system: A-431; assay: Cytotoxicity against human A431 cells assessed as reduction in cell growth incubated for 72 hrs by MTT assay; type: functional, cell-based; conditions: A-431, 72 h; how it was run: as §1
[5] = test system: A-431; assay: Cytotoxicity against human A431 cells assessed as reduction in cell growth at 100 uM incubated for 72 hrs by MTT assay relative to control; type: functional; conditions: A-431, 72 h, read-out: GI; how it was run: as §1
[6] = test system: A-375; assay: Cytotoxicity against human A375 cells assessed as reduction in cell growth at 10 uM incubated for 72 hrs by MTT assay relative to control; type: functional; conditions: A-375, 72 h, read-out: GI; how it was run: as §1
[7] = test system: A-375; assay: Cytotoxicity against human A375 cells assessed as reduction in cell growth at 30 uM incubated for 72 hrs by MTT assay relative to control; type: functional; conditions: A-375, 72 h, read-out: GI
[8] = test system: HeLa; assay: Cytotoxicity against human HeLa cells assessed as reduction in cell growth at 10 uM incubated for 72 hrs by MTT assay relative to control; type: functional; conditions: read-out: GI; how it was run: as §1
[9] = test system: A-431; assay: Cytotoxicity against human A431 cells assessed as reduction in cell growth at 30 uM incubated for 72 hrs by MTT assay relative to control; type: functional; conditions: A-431, 72 h, read-out: GI
[10] = test system: A-431; assay: Cytotoxicity against human A431 cells assessed as reduction in cell growth at 10 uM incubated for 72 hrs by MTT assay relative to control; type: functional; conditions: A-431, 72 h, read-out: GI; how it was run: as §1
[11] = test system: A-375; assay: Cytotoxicity against human A375 cells assessed as reduction in cell growth at 1 uM incubated for 72 hrs by MTT assay relative to control; type: functional; conditions: A-375, 72 h, read-out: GI; how it was run: as §1
[12] = test system: MCF7; assay: Antiproliferative activity against human MCF7 cells assessed as induction of cell death at 100 nM to 3 uM incubated for 48 hrs by propidium iodide based flow cytometry; type: functional
How it was run: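 MCF7 cells in DMEM with 10% FBS at 37 °C, 5% CO2, 30,000 cells/well in six-well plates, exposed to 100 nM, 300 nM, 1 μM or 3 μM (0.1% DMSO vehicle) for 48 h per legend (72 h per methods note). Harvested, washed in PBS, stained with propidium iodide (5 μg/mL) 20 min at 4 °C, and % dead cells read by flow cytometry against DMSO control.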

[13] = test system: MCF7; assay: Cytotoxicity against human MCF7 cells assessed as reduction in cell growth at 3 uM incubated for 72 hrs by MTT assay relative to control; type: functional; conditions: MCF7, 72 h, read-out: GI; how it was run: as §1
[14] = test system: MCF7; assay: Induction of apoptosis in human MCF7 cells assessed as reduction in Bcl2 protein expression at 100 nM to 3 uM incubated for 48 hrs by immunoblot method; type: functional, cell-based; how it was run: as §2
[15] = test system: HeLa; assay: Cytotoxicity against human HeLa cells assessed as reduction in cell growth at 3 uM incubated for 72 hrs by MTT assay relative to control; type: functional; conditions: read-out: GI; how it was run: as §1
[16] = test system: HeLa; assay: Cytotoxicity against human HeLa cells assessed as reduction in cell growth at 30 uM incubated for 72 hrs by MTT assay relative to control; type: functional; conditions: read-out: GI
[17] = test system: HeLa; assay: Cytotoxicity against human HeLa cells assessed as reduction in cell growth at 1 uM incubated for 72 hrs by MTT assay relative to control; type: functional; conditions: read-out: GI; how it was run: as §1
[18] = test system: A-375; assay: Cytotoxicity against human A375 cells assessed as reduction in cell growth incubated for 72 hrs by MTT assay; type: functional, cell-based; conditions: A-375, 72 h; how it was run: as §1
[19] = test system: A-431; assay: Cytotoxicity against human A431 cells assessed as reduction in cell growth at 1 uM incubated for 72 hrs by MTT assay relative to control; type: functional; conditions: A-431, 72 h, read-out: GI; how it was run: as §1
[20] = test system: HeLa; assay: Cytotoxicity against human HeLa cells assessed as reduction in cell growth at 100 uM incubated for 72 hrs by MTT assay relative to control; type: functional; conditions: read-out: GI; how it was run: as §1
[21] = test system: MCF7; assay: Cytotoxicity against human MCF7 cells assessed as reduction in cell growth incubated for 72 hrs by MTT assay; type: functional, cell-based; conditions: MCF7, 72 h; how it was run: as §1
[22] = test system: A-375; assay: Cytotoxicity against human A375 cells assessed as reduction in cell growth at 3 uM incubated for 72 hrs by MTT assay relative to control; type: functional; conditions: A-375, 72 h, read-out: GI; how it was run: as §1
[23] = test system: MCF7; assay: Cytotoxicity against human MCF7 cells assessed as reduction in cell growth at 1 uM incubated for 72 hrs by MTT assay relative to control; type: functional; conditions: MCF7, 72 h, read-out: GI; how it was run: as §1
[24] = test system: MCF7; assay: Induction of apoptosis in human MCF7 cells assessed as effect on pro-caspase-3 expression at 100 nM to 3 uM incubated for 48 hrs by immunoblot method; type: functional, cell-based; how it was run: as §2
[25] = test system: MCF7; assay: Induction of apoptosis in human MCF7 cells assessed as effect on PARP1 protein expression at 100 nM to 3 uM incubated for 48 hrs by immunoblot method; type: functional, cell-based; how it was run: as §2
[26] = test system: MCF7; assay: Cytotoxicity against human MCF7 cells assessed as reduction in cell growth at 100 nM to 3 uM incubated for 72 hrs by MTT assay; type: functional, cell-based; how it was run: as §1
[27] = test system: A-431; assay: Cytotoxicity against human A431 cells assessed as reduction in cell growth at 3 uM incubated for 72 hrs by MTT assay relative to control; type: functional; conditions: A-431, 72 h, read-out: GI; how it was run: as §1
[28] = test system: MCF7; assay: Antiproliferative activity against human MCF7 cells assessed as inhibition of colony formation at 100 nM to 3 uM incubated for 21 days with every 72 hrs media was change treatment by crystal violet staining based assay; type: functional, cell-based
How it was run: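 MCF7 cells seeded at 500 cells/well (legend: 1200/well) in six-well plates, left to adhere overnight, then dosed at 100 nM–3 μM. Medium and compound renewed every 72 h over 21 days. Colonies washed with PBS, fixed in 3.7% formaldehyde 20 min, stained with 0.4% crystal violet, rinsed in PBS, then counted.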

[29] = test system: MCF7; assay: Induction of apoptosis in human MCF7 cells assessed as downregulation of c-Jun protein expression 100 nM to 3 uM incubated for 48 hrs by immunoblot method; type: functional, cell-based; how it was run: as §2
[30] = test system: MCF7; assay: Cytotoxicity against human MCF7 cells assessed as reduction in cell growth at 10 uM incubated for 72 hrs by MTT assay relative to control; type: functional; conditions: MCF7, 72 h, read-out: GI; how it was run: as §1
[31] = test system: MCF7; assay: Induction of apoptosis in human MCF7 cells assessed as downregulation of JNK1 protein expression at 100 nM to 3 uM incubated for 48 hrs by immunoblot method; type: functional, cell-based; how it was run: as §2
[32] = test system: A-375; assay: Cytotoxicity against human A375 cells assessed as reduction in cell growth at 100 uM incubated for 72 hrs by MTT assay relative to control; type: functional; conditions: A-375, 72 h, read-out: GI; how it was run: as §1
[33] = test system: MCF7; assay: Cytotoxicity against human MCF7 cells assessed as reduction in cell growth at 100 uM incubated for 72 hrs by MTT assay relative to control; type: functional; conditions: MCF7, 72 h, read-out: GI; how it was run: as §1

Compound | IC50 [1] | inhibition of growth at 30 µM [2] | IC50 [4] | inhibition of growth at 100 µM [5] | inhibition of growth at 10 µM [6] | inhibition of growth at 30 µM [7] | inhibition of growth at 10 µM [8] | inhibition of growth at 30 µM [9] | inhibition of growth at 10 µM [10] | inhibition of growth at 1 µM [11] | inhibition of growth at 3 µM [13] | inhibition of growth at 3 µM [15] | inhibition of growth at 30 µM [16] | inhibition of growth at 1 µM [17] | IC50 [18] | inhibition of growth at 1 µM [19] | inhibition of growth at 100 µM [20] | IC50 [21] | inhibition of growth at 3 µM [22] | inhibition of growth at 1 µM [23] | other results
N/C(=N\NC(=S)N1CCCC1)c1ccc(F)cn1 | 1800 nM | 60.6% | 1000 nM | 85.6% | 82.3% | 83.2% | 72.7% | 83.3% | 78.7% | 57.9% | 52.6% | 77.7% | 81.2% | 62.8% | 860 nM | 50.7% | 85.4% | 900 nM | 81.8% | 51% | Activity [3]: Active; Activity [12]: Dose-dependent effect; Activity [14]: Active; Activity [24]: Active; Activity [25]: Active; Activity [26]: Dose-dependent effect; inhibition of growth at 3 µM [27]: 72.2%; inhibition [28]: Dose-dependent effect; Activity [29]: Dose-dependent effect; inhibition of growth at 10 µM [30]: 54.5%; Activity [31]: Dose-dependent effect; inhibition of growth at 100 µM [32]: 86.6%; inhibition of growth at 100 µM [33]: 73%
Cc1ccnc(/C(N)=N/NC(=S)N2CCCC2)c1 | 1900 nM | 82.2% | 900 nM | 86.9% | 86% | 87.9% | 67% | 84.2% | 71.2% | 69% | 57.7% | 52.1% | 86.4% | 25.9% | 720 nM | 58.5% | 88.1% | 1200 nM | 80% | 49% | inhibition of growth at 3 µM [27]: 63%; inhibition of growth at 10 µM [30]: 63.6%; inhibition of growth at 100 µM [32]: 88.8%; inhibition of growth at 100 µM [33]: 87.7%
